Measured values reported in ChEMBL document CHEMBL3046597, “Synthesis of new carboxylesterase inhibitors and evaluation of potency and water solubility” (Chem Res Toxicol, 2001).
Converted amounts (≈) assume the structure as drawn.

Experiments:
[1] = molecular target: T1, Liver carboxylesterase (Sus scrofa, UniProt Q29550); assay: Inhibition of Sus scrofa (pig) carboxylesterase isolated from liver in using p-nitrophenyl acetate as substrate incubated for 5 min prior to substrate addition measured for 2 min by spectrophotometric analysis
T1 sequence (Q29550 whole entry): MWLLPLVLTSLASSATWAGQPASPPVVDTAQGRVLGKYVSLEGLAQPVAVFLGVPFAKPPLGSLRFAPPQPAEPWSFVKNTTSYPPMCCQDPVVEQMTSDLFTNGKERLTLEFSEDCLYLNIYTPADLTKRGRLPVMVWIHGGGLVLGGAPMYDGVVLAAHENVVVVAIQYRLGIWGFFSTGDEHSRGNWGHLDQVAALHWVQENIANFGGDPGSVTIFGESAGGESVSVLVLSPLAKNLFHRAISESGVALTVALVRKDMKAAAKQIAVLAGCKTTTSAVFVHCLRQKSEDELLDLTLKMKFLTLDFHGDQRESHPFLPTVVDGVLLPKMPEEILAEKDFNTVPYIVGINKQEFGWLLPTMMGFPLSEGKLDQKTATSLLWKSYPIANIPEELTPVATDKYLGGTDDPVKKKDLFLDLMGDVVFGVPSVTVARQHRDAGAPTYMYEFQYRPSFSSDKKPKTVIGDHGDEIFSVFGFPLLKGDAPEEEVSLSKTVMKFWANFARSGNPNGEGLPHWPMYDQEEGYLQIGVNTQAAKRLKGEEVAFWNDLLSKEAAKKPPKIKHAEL
In short: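 Crude porcine liver carboxylesterase, partially purified, working solution 0.02 mg total protein/mL (0.3 units/mL) in 0.1 M sodium phosphate, pH 7.4; […]. Inhibitors from DMF stocks (≤1% DMF, solvent-corrected). PNPA at 0.5 mM final, 30 °C, kinetic read at 405 nm.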

[2] = molecular target: T2, Liver carboxylesterase B-1 (Rattus norvegicus, UniProt Q63010); assay: Inhibition of carboxylesterase in Fischer 344 Rattus norvegicus (rat) liver microsomes using p-nitrophenyl acetate as substrate incubated for 5 min prior to substrate addition measured for 2 min by spectrophotometric analysis
T2 sequence (Q63010 whole entry): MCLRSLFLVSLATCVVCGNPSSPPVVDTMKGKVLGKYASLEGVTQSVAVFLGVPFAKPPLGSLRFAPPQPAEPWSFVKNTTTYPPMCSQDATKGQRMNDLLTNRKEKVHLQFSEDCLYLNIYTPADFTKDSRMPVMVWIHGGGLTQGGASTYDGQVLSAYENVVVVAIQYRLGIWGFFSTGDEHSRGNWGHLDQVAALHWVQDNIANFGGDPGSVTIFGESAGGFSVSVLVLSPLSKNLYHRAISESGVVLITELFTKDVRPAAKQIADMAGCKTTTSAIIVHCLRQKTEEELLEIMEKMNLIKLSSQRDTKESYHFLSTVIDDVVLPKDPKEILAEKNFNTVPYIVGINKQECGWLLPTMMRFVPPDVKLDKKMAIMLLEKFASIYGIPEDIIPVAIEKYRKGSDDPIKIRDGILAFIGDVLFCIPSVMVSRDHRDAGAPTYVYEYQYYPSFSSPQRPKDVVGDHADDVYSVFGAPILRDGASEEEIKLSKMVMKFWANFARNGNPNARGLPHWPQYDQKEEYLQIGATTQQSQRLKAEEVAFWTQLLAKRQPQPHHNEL
In short: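 Livers from 8-week-old rats, perfused with 1% KCl; 100000g microsomal pellet solubilized in 1% n-octyl β-D-glucopyranoside and recentrifuged. Assayed at 0.8 mg/mL protein in 0.1 M sodium phosphate pH 7.4, 30 °C. PNPA 0.5 mM final, read at 405 nm. DMF ≤1%, solvent-corrected.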

[3] = molecular target: T3, Juvenile hormone esterase (Trichoplusia ni, UniProt P30809+P30810); assay: Inhibition of Trichoplusia ni (cabbage looper) juvenile hormone esterase isolated from fifth-intsar larval stage using [3H]JH 3 as substrate incubated for 10 min prior to substrate addition measured after 15 min by liquid scintillation counting; type: protein assay
T3 sequence (P30809 whole entry): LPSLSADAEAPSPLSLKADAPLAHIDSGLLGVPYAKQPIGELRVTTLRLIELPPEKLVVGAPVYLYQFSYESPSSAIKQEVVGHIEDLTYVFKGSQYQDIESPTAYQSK
T3 sequence (P30810 whole entry): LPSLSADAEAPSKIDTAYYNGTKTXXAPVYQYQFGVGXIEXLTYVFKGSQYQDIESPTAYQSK
In short: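 Day-2 fifth-instar larval hemolymph collected with PTU, spun at 1000g, diluted 1:1 in 0.1 M phosphate pH 7.4 with 0.01% PTU, then diluted 300-fold in 0.1 M sodium phosphate pH 7.4 containing 0.1 mg/mL BSA. Inhibitors (DMF ≤1%) preincubated at 30 °C. JH III 5 µM final, 30 °C. Isooctane partition, aqueous-phase radioactivity counted.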

[4] = Solubility of the compound in sodium phosphate buffer at pH 7.4; type: physicochemical

Compound | IC50 [1] | IC50 [2] | IC50 [3] | solubility [4]
CCCCCCCCCCSCC(=O)C(F)(F)F | 135 nM | 115 nM | 20 nM | –
CCCCCCCCSCC(=O)C(F)(F)F | 36.8 nM | 37.2 nM | 1.6 nM | 200 µM (≈ 51.3 µg/mL)
CCCCCCSCC(=O)C(F)(F)F | 54.3 nM | 54.6 nM | – | –
CCCCCCCCCCCCS(=O)(=O)CC(O)(O)C(F)(F)F | 473 nM | 10.3 nM | 191 nM | –
O=C(CSCCc1ccccc1)C(F)(F)F | 75.3 nM | 162 nM | – | –
O=S(=O)(CCc1ccccc1)CC(O)(O)C(F)(F)F | 3390 nM | 1500 nM | 1780 nM | –
CCCCCCCCCCS(=O)(=O)CC(O)(O)C(F)(F)F | 1420 nM | 6.3 nM | 119 nM | –
CCCCCCS(=O)(=O)CC(O)(O)C(F)(F)F | 39000 nM | 1290 nM | 354 nM | –
CCCCCCCCCCCCSCC(=O)C(F)(F)F | 119 nM | 164 nM | 15 nM | –
CCCCCCCCS(=O)(=O)CC(O)(O)C(F)(F)F | 5640 nM | 24.5 nM | 147 nM | 1500 µM (≈ 460 µg/mL)
